PTEN del growth: PTEN-deleted cell growth suppression. AID 827. HCT116 PTEN-null viability, CellTiter-Glo, 60 h; hits give low values. viability, % at 10 µM. hit rate 1.2% among 140,000;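 active = viability at or below a set limit, 4 SD under the median of all tested compounds, cut at about 3.7% in these data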;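 note: PTEN knockout HCT116 line with beta catenin targeted HCT116 as companion control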
TNAP inh hiacc: blocks human TNAP under high phosphate acceptor concentration | inhibition, % at 20 µM | purified TNAP, CDP-star luminescence, 1 M DEA | P05186 | hit rate 0.03% among 200,000;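 active = over 50% inhibition of tissue-nonspecific alkaline phosphatase at 20 µM in the single-dose screen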;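 note: plate controls were DMSO wells for no effect and EDTA-quenched wells as full inhibition for full effect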
Target sequence (P05186 whole entry, looked up): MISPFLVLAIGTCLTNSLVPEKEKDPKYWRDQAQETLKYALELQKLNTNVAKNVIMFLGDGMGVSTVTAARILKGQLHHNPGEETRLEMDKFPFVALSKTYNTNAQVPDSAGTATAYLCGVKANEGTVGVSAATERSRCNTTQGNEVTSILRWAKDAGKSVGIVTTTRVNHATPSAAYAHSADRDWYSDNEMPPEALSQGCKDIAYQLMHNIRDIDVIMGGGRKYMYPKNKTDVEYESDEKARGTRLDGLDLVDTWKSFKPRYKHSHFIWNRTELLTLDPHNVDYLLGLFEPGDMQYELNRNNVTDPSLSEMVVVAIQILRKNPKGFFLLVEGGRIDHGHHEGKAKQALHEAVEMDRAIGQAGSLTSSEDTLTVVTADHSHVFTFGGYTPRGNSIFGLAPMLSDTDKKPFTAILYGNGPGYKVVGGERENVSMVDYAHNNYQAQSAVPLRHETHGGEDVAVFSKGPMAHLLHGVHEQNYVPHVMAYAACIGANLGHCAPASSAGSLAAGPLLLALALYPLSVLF
TNAP act hiacc: activators of human TNAP at high phosphate acceptor concentration. P05186. purified TNAP, CDP-star luminescence, 1 M DEA, 30 min; hits give high values; 0 = EDTA background, 1 = DMSO-only activity. activation factor at 20 µM. 200,000 tested, under 10 active;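 active = activation factor at least 2 at 20 µM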
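Test system – human TNAP · Doses – 20 µM single point · Incubation – 30 min, room temperature · Signal – luminescent substrate turnover signal · Read-out basis – activation factor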
TNAP inh no acc: TNAP (human) inhibition, acceptor-free conditions; P05186; purified TNAP, CDP-star luminescence, 30 min; inhibition, % at 20 µM; hit rate 0.26% among 200,000; AID 1012;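 active = tissue-nonspecific alkaline phosphatase inhibition above about 50% at 20 µM in the single-dose screen, limit read from the data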;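 note: 0% = DMSO negative control and 100% = EDTA positive control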
bCat KO growth: beta-catenin-lacking colon tumor cell growth suppression. HCT116 beta-catenin knockout viability, CellTiter-Glo, 60 h; hits give low values. viability, % at 10 µM. hit rate 1.5% among 140,000;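 active = viability at or under a set limit, the compound median less 4 SD, cut at about 6% in these data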;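 note: 0% = Hyamine 1622 control at 20 µM and 100% = untreated cell control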
L major viab: inhibitors of Leishmania major promastigote growth. Leishmania major promastigotes, resazurin fluorescence viability. hit rate 9% among 200,000. inhibition, % at 10 µM. AID 1063; in the data active = inhibition above about 50%;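 note: promastigotes grown with compound for 44 hours at 28 °C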
* = called active by the depositor; nt = no result shown. Sampled rows, rich in hits. Any-hit rate of the full collection: about 9.6%.

SMILES	PTEN del growth	TNAP inh hiacc	TNAP act hiacc	TNAP inh no acc	bCat KO growth	L major viab
O=C(CCNc1ccc(F)c(Cl)c1)c1ccco1	20	-2	1	-12	2.2*	96*
Clc1ccc(-c2cc(C3CCNCC3)[nH]n2)cc1	nt	4	1	42	nt	61*
COc1cccc(OCC(O)CN2CCC(Cc3ccccc3)CC2)c1 (centres undefined)	75	-5	1	-6	75	95*
O=C1CSC(c2cccc(Cl)c2Cl)N1c1ccccn1 (centres undefined)	93	0	1	-4	95	91*
CC(C)Cn1c(=O)c(C(=O)Nc2ccccc2S(N)(=O)=O)c(O)c2ccccc21	81	2	1	6	96	-6
O=C(CN1CCN(Cc2ccc(F)cc2)C1=O)NC1CCCC1	nt	-3	1	-6	nt	-10
C=CCN(c1ccc(OC)cc1)S(=O)(=O)c1ccc(Cl)c(C(=O)OCC(=O)NC2CC2)c1	nt	-4	1	-14	nt	-2
Cc1cc(Br)ccc1-n1[nH]c(C)c(C=Nc2cccc3nsnc23)c1=O	nt	19	0.8	4	nt	0
COc1c(C)cc(Br)cc1C(=O)Nc1ccc(S(N)(=O)=O)cc1	nt	0	1	-4	nt	1
CCc1ccc(OCC(=O)N/N=C(\C)c2ccccc2OC(F)F)cc1	103	-3	1	-6	88	-4
C#CCn1c(=NC(=O)c2ccc(Cl)s2)sc2cccc(OC)c21	5	2	1	-9	4.4*	2
COc1cccc(-c2nnc(SCc3ccc(C#N)cc3)n2Cc2ccco2)c1	56	-8	1.1	-14	73	12
COc1cc2c(-c3ccc(O)cc3)nc3c(c(C)nn3-c3ccccc3)c2cc1OC	1.2*	-5	1	20	1.0*	63*
Cc1ncc([N+](=O)[O-])n1Cc1ccc(Br)cc1	nt	-1	1	-4	nt	91*
O=C(Nc1nc(-c2ccc(F)c(F)c2)cs1)c1cc([N+](=O)[O-])ccc1N1CCOCC1	79	5	1	-9	78	-1
COc1ccc(Cc2noc(CN3CCN(C4CCc5ccccc5C4)CC3)n2)cc1OC (centres undefined)	nt	-10	1.1	-5	nt	8
Cn1cccc1-c1cc(C(=O)N/N=C/c2cccc(O)c2)[nH]n1	nt	7	0.9	96*	nt	1
O=C(CSc1nnc(-c2ccccc2)c(-c2ccccc2)n1)Nc1ccc(Br)cn1	42	2	1	-11	30	66*
Cc1ccc(O)c(-c2cc(-c3cccc(F)c3)n[nH]2)c1	47	2	1	-11	40	99*
Nc1ccc(C(=O)OCC(=O)Nc2ccc3c(c2)OCO3)cc1[N+](=O)[O-]	103	2	1	-13	93	69*
COc1ccc(-c2noc(CN3CCN(c4ccccc4F)CC3)n2)cc1OC	74	-1	1	-3	77	25
CCOC(CCn1c(SCc2ccc([N+](=O)[O-])cc2)nc2ccccc2c1=O)OCC	64	-2	1	-12	56	51*
CC1CCN(C(=S)c2ccccc2O)CC1	112	-3	1	-10	96	-5
C=CCNc1nc(Nc2ccc(-c3nc4ccccc4o3)cc2)nc(N2CCOCC2)n1	41	8	0.9	2	16	98*
COc1cccc(CC2(CO)CCCN(Cc3ccc4c(c3)OCCO4)C2)c1 (centres undefined)	nt	-5	1	-3	nt	53*
SMILES	PTEN del growth	TNAP inh hiacc	TNAP act hiacc	TNAP inh no acc	bCat KO growth	L major viab
COc1ccccc1NS(=O)(=O)c1cc(NC(=O)c2ccccc2F)ccc1N1CCOCC1	nt	-1	1	-11	nt	40
CCOC(=O)C1(Cc2cccc(OC)c2)CCN(Cc2cccc3cnccc23)CC1	nt	-5	1	-6	nt	91*
COc1ccc(/C=C2/CCc3ccccc3C2=O)cc1OC	39	-2	1	-18	38	52*
CCCCC(=O)NC(c1cccs1)c1cc(Cl)c2cccnc2c1O (centres undefined)	nt	-4	1	-10	nt	98*
O=C1CCCC(O)=C1N=Nc1cccc(C(=O)O)c1	nt	7	0.9	4	nt	-4
CC(=O)NCCC(=O)Nc1sc2c(c1-c1nc3ccccc3[nH]1)CCCC2	75	-4	1	-12	75	98*
Cc1cnc(CN2CCCC(C(=O)c3ccc4c5c(cccc35)CC4)C2)[nH]1 (centres undefined)	nt	-4	1	-7	nt	99*
Cc1ccccc1NC(=S)NC1CC2CCC(C1)N2Cc1ccco1 (centres undefined)	72	-6	1.1	-13	68	60*
COc1ccc(S(=O)(=O)N2CCN(C3Cc4ccccc4C3)CC2)cc1	93	0	1	-7	85	97*
COC(=O)C/C=C/[C@@H](C)[C@@H](/C=N/OC[C@@H](C)[C@H](OCc1ccccc1)C(C)C)NS(=O)(=O)c1ccc(C)cc1	58	-7	1.1	-8	74	-2
CCc1ccc(C2c3[nH]c4ccccc4c3CCN2C(=O)c2cc(C)nn2C)cc1 (centres undefined)	nt	-11	1.1	-42	nt	60*
COc1cc(/C=C(\NC(C)=O)C(=O)Nc2cccc(O)c2)ccc1OC(C)=O	94	7	0.9	-14	86	21
Cc1c(S(=O)(=O)Nc2ccc3c(c2)OCCO3)c(=O)n(C)c(=O)n1C	69	-2	1	-9	60	-7
Cc1cc(C)n2nc(C(F)(F)F)c(-c3ccccc3)c2n1	nt	-9	1.1	-14	nt	4
O=C(c1cccc2ccccc12)N1CCN(c2ccc([N+](=O)[O-])c(NCc3ccco3)c2)CC1	85	6	0.9	4	85	55*
CC(/C=C/c1ccccc1)=N\NC(=O)c1ccc2c(c1)OCCO2	62	-3	1	0	90	-2
CCNC(=O)c1ccc(C23CC4CC(CC(C4)C2)C3)o1	nt	-4	1	-8	nt	89*
CCN1CCN(c2ccc(NC(=O)c3ccc(C#N)cc3F)cc2Cl)CC1	nt	-5	1	-11	nt	13
CCCCN(C)C(=S)Nc1ccc2nc3n(c(=O)c2c1)CCCCC3	nt	-1	1	-6	nt	3
CC(NCc1ccc(N(C)C)cc1)C1CC2CCC1C2 (centres undefined)	nt	-5	1	-22	111	98*
CC(C)c1ccc(O)c(NC(=O)c2ncn[nH]2)c1	92	-4	1	-51	95	-4
O=C(OCC(=O)N1CCc2ccccc21)c1cccc(S(=O)(=O)N2CCCc3ccccc32)c1	87	-4	1	-12	89	98*
O=C1/C(=C/c2cccnc2)Oc2cc(OS(=O)(=O)c3ccc(Cl)cc3)ccc21	89	-9	1.1	-12	88	14
O=c1c(Cl)c(Nc2cccc(Cl)c2)cnn1-c1nc2ccccc2s1	71	4	1	-9	77	56*
CCOc1ccccc1NC(=O)CCNC(=O)c1ccc(Cl)cc1	nt	0	1	-8	nt	11
COc1ccc(NC(=S)N(CCCN2CCOCC2)Cc2ccco2)cc1	nt	0	1	-5	nt	-8
Cc1ccc(OCC(=O)Nc2cc(C(=O)O)cc(C(=O)O)c2)cc1C	nt	-4	1	-15	nt	-6
